Source: ChEMBL document CHEMBL1129494, “Structure-based design of lipophilic quinazoline inhibitors of thymidylate synthase” (J Med Chem, 1996)

Legend:
L1210 [1] = assay: (§1) Inhibition of L1210 (murine leukemia) cell growth in vitro.; assay type: functional, Mus musculus
Procedure, shortened: (§2)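 Murine L1210 leukemia cells seeded at 1000 cells/well in RPMI-1640 containing 5% fetal calf serum and 0.5% DMSO, exposed to nine 2-fold serial dilutions for 3 days. Growth was read by MTT (4 h), with formazan dissolved in DMSO and measured spectrophotometrically. IC50 comes from semilog concentration plots of the mean of four assessments per dilution versus control growth.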

GC3/MTK- [2] = assay: (§3) Inhibitory activity of compound against growth of thymidine kinase-deficient human adenocarcinoma cell line (GC3/M TK-) in tissue culture; assay type: functional
Procedure, shortened: (§4)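 MTT colorimetric growth assay in the thymidine kinase-deficient human adenocarcinoma line. Seeded at 10 000 cells/well in RPMI-1640 with 10% fetal calf serum and 0.5% DMSO. Nine 2-fold serial dilutions of compound, 5 day incubation, then 4 h MTT. Formazan dissolved in DMSO and read spectrophotometrically. IC50 taken from semilog plots of the mean of four growth assessments per dilution, relative to control cultures.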

GC3/MTK- [3] = assay: Inhibition of GC3/M TK- (human adenocarcinoma) cell growth in vitro.; assay type: functional, cell-based
Procedure, shortened: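 Thymidine kinase-deficient human adenocarcinoma GC3/M TK- cells seeded at 10 000 cells/well in RPMI-1640 with 10% fetal calf serum and 0.5% DMSO. Compound given as nine 2-fold serial dilutions over a 5 day incubation, then 4 h MTT and spectrophotometric formazan read after DMSO dissolution. IC50 from semilog plots of the mean of four growth assessments relative to control cultures.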

CCRF-CEM [4] = assay: Inhibitory activity of compound against growth of human leukemias (CCRF-CEM) cell line in tissue culture; assay type: functional
Procedure, shortened: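 CCRF-CEM human leukemia cells seeded at 10 000 cells/well in RPMI-1640 with 5% fetal calf serum and 0.5% DMSO. Exposed to nine 2-fold serial dilutions for 5 days, followed by 4 h with MTT. Formazan dissolved in DMSO and measured spectrophotometrically. IC50 read from semilog plots of the mean of four growth assessments per dilution versus control growth.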

L1210 [5] = assay: Inhibition of murine L1210 cell line tissue culture growth; assay type: functional, cell-based; details: Mus musculus; procedure, shortened: as §2
CCRF-CEM [6] = assay: (§5) Inhibition of CCRF-CEM (human leukemia) cell growth in vitro.; assay type: functional, cell-based
Procedure, shortened: (§6)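 MTT colorimetric growth assay (modified Mosmann) in CCRF-CEM human leukemia cells seeded at 10 000 cells/well in RPMI-1640 with 5% fetal calf serum and 0.5% DMSO. Nine 2-fold serial dilutions of compound, 5 day incubation, then 4 h MTT and formazan dissolved in DMSO for spectrophotometric reading. IC50 taken from semilog plots of the mean of four growth assessments per dilution relative to control cultures.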

[7] = target: Thymidylate synthase (Escherichia coli) (UniProt C3SWJ7)
L1210 [8] = assay: as §1; assay type: functional, Mus musculus; set-up: concentration or dose not given beside the values; procedure, shortened: as §2
[9] = target: Thymidylate synthase (Escherichia coli) (UniProt C3SWJ7); remark: listed apart in the source
CCRF-CEM [10] = assay: Inhibitory activity of compound against growth of human leukemias (CCRF-CEM) in tissue culture; assay type: functional; procedure, shortened: as §6
[11] = target: Thymidylate synthase (Homo sapiens) (UniProt P04818)
[12] = target: Thymidylate synthase (Homo sapiens) (UniProt P04818); remark: listed apart in the source
GC3/MTK- [13] = assay: as §3; assay type: functional; set-up: concentration or dose not given beside the values; procedure, shortened: as §4
CCRF-CEM [14] = assay: Activity for growth inhibition in tissue culture of human leukemias( CCRF-CEM); assay type: functional, cell-based; procedure, shortened: as §6
CCRF-CEM [15] = assay: as §5; assay type: functional; set-up: concentration or dose not given beside the values; procedure, shortened: as §6

Thymidylate synthase (Homo sapiens), sequence (P04818 2-313 limits assumed): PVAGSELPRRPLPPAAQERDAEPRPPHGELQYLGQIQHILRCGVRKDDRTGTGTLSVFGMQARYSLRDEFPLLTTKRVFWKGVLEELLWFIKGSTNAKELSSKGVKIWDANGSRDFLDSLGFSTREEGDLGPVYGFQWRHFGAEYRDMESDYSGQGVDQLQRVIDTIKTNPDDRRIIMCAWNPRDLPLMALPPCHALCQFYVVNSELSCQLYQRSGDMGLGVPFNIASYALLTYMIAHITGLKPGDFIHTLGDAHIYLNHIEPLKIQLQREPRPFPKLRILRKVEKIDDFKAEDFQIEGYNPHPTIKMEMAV
Thymidylate synthase (Escherichia coli), sequence (C3SWJ7 1-264): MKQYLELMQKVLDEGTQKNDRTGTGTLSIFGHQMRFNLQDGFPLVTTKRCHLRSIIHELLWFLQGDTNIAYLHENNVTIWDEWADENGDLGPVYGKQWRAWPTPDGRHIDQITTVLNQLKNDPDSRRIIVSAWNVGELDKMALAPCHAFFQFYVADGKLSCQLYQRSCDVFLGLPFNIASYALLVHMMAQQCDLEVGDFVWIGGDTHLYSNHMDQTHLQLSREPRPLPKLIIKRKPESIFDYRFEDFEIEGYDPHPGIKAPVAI

SMILES: C#CCN(Cc1ccc2nc(C)nc(O)c2c1)c1cccc(C(F)(F)F)c1
- Inhibition (L1210 [1]): 35%
- Inhibition (GC3/MTK- [2]): 25%
- IC50 (GC3/MTK- [3]): > 4.3 µM
- Inhibition (CCRF-CEM [4]): 41%
- IC50 (L1210 [5]): > 2.2 µM
- IC50 (CCRF-CEM [6]): > 4.3 µM

SMILES: C#CCN(Cc1ccc2nc(C)nc(O)c2c1)c1ccc(S(=O)(=O)N2CCN(C)CC2)cc1
- Kis [7]: 0.13 µM
- Inhibition (L1210 [8]): 27%
- Kii [9]: 0.28 µM
- Inhibition (CCRF-CEM [10]): 24%
- IC50 (GC3/MTK- [3]): > 10 µM
- Kis [11]: 0.083 µM
- Kii [12]: 0.19 µM
- Inhibition (GC3/MTK- [13]): 17%
- IC50 (L1210 [5]): > 10 µM
- IC50 (CCRF-CEM [6]): > 10 µM

SMILES: C#CCN(Cc1ccc2nc(C)nc(O)c2c1)c1ccc(Cl)cc1
- IC50 (CCRF-CEM [14]): > 4 µM
- Kis [7]: 0.85 µM
- Inhibition (L1210 [8]): 25%
- Kii [9]: 3.7 µM
- Inhibition (CCRF-CEM [15]): 20%
- Kis [11]: 0.36 µM
- Kii [12]: 0.77 µM
- IC50 (L1210 [5]): > 4 µM
